The subject of this series is MS2 coat protein. The series can be described thus: apparent Kd, MS2 coat protein; higher = weaker binding; RNA-MaP array; FMN 200 µM where present. The procedure, abridged:
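Green signal was scaled to red-channel RNA signal and control-cluster median Fmax, and the apparent Kd was taken as the median of filtered per-cluster binding-curve fits. The binding series used SNAP-549-labelled MS2 coat protein from 0.7 or 1.5 nM, doubling to 3 µM, on designs transcribed by stalled E. coli RNA polymerase on Illumina sequencing-chip clusters. Each series ran without and then with constant ligand in 100 mM Tris-HCl pH 7.5, 80 mM KCl, 4 mM MgCl2, BSA, DTT, yeast tRNA and Tween-20.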

Setting [1] is: designed as: OFF switch for flavin mononucleotide, no ligand.
Setting [2] is: ligand present: flavin mononucleotide, designed as: OFF switch for flavin mononucleotide.
Where [3] appears, read: designed as: ON switch for flavin mononucleotide, no ligand.
Setting [4] is: ligand present: flavin mononucleotide, designed as: ON switch for flavin mononucleotide.

From the EternaBench riboswitch data come the findings set out here.

Take “AUCAUGUGAGGAUAUGUGAUCAACCUUCUAUAUAGAUGAUGACAGAAGGCACAUGAGGAUCACCCAUGUAGAUC”: the “apparent Kd” value runs as follows: under setting [1], 90.7 nM; under setting [2], 21.8 nM.

In the case of “UUAAGGGACUGAGGAUAUACAUGAAUUAUUUUUGUAGAAGGCAGAUUGUUAGUUUAUUCACUAUACAUGAGGAUCACCCAUGUU”, the “apparent Kd” value worked out at 27.4 nM under setting [1] and 20.1 nM under setting [2].

Take “AAUUGACACGUAGGAUAUCGCUCUAAUUAAACACGAGAAGGACGUACAUGAGGAUCACCCAUGUUAAAUGGUGUAGAUAAGUUG”: the “apparent Kd” value under setting [1] turned out to be 172 nM and the “apparent Kd” value under setting [2] stood at 479 nM.

As for “AGUUGGCGAGGAUAUACAUGAGGAUCACCCAUGUGAGAGAAUAAAGUGAGGAAGAAAAGUAGAAGGCGCUGACA”, the “apparent Kd” value turned out to be 47.8 nM under setting [1] and 154 nM under setting [2].

As for “AGAUACUACGAGAAGGACAUGAGGAUCACCCAUGUAACCAGUAUCUGGAAUGUAGGAUAUCGUAGUAUCAGGAUCGUGAGAUCA”, the “apparent Kd” value reads like this: under setting [1], 9.91 nM; under setting [2], 32.9 nM.

Turning to “UUUACAUUACGAGGAUAUCAUUUAUUUCAUGUUUGAGAAGGCGUUUUUUUUAUUACCUUACAUGAGGAUCACCCAUGUUUCUUU”, the “apparent Kd” value by setting is: under setting [3], 35.8 nM; under setting [4], 21.8 nM.

As for “AGGUAACAUGAGGAUCACCCAUGUCAGGAUAUCAUGAAGAGGAGAUUAGAGGAGAGGUUGAGAAGGGACUAUAU”, the “apparent Kd” value came out at 76 nM under setting [1] and 57.4 nM under setting [2].

“ACAAAACAUGAGGAUCACCCAUGUGAGGAUAUGCGAAACAAACAAACAAACAAACAAAGCAGAAGGCACAACAA”: the “apparent Kd” value was 22.7 nM under setting [1] and 37.1 nM under setting [2].

Regarding “UGAGCCUCGUGAGGAUAUACAUGAGGAUCACCCAUGUAAUAAAGUGAACGGAGGUAACUCCGAAUGUAGAAGGCACGAGGCUCA”, the “apparent Kd” value reads like this: under setting [1], 38 nM; under setting [2], 306 nM.

As to “UAGGACUACGUAGGAUAUGUAGGAUAUUCCUACAUGAGGAUCACCCAUGUUAGCAUGUAAGUAGGACAGAAGGACGUGGUAAAU”, the “apparent Kd” value under setting [3] is 695 nM and the “apparent Kd” value under setting [4] came out at 79.9 nM.

As to “GGGUACAUCGGAGGAUAUCAUAUAAAUACAUGAGGAUCACCCAUGUCGAUGGAGACAUCGGAGAUUGAGAAGGCCGAUGUACCG”, the “apparent Kd” value is, setting by setting: under setting [3], 8.43 nM; under setting [4], 5.54 nM.

For “AGUAUUGUAGGGUAUCCAACAUGAGGAUCACCCAUGUACCAGAGAAGGACCCGUGCAUUGCUCGGGUAGGAUAUCUGCGCAUCA”, the “apparent Kd” value is 19.4 nM under setting [1] and 172 nM under setting [2].

For the sequence “UUACUAUCACAGAAGGCUAGAUAGUAUAUAGAUGGAGGAUAUGUGACAUGAGGAUCACCCAUGUUUCACCGACAUGAGGAUCAC”, the “apparent Kd” value under setting [1] is 17.4 nM and the “apparent Kd” value under setting [2] is 41.6 nM.

“AUAAUACAUGAGGAUCACCCAUGUAAUUUAACUUGUAAGAUCAAGGAUAUCAGCUCGAUUAGAGCUGAGAAGGUGAUCACAUGU”: the “apparent Kd” value was 154 nM under setting [3] and 229 nM under setting [4].

“GUUUUCGCAUGAGGAUAUGCUCGCAUUUCAAGAGCAGAAGGUAUGUCUAUAGACAUGAGGAUCACCCAUGUAUUUAACUUUGAA”: the “apparent Kd” value under setting [3] was determined as 232 nM and the “apparent Kd” value under setting [4] amounted to 44.5 nM.

For “AGAUGACAAUGUCAUCUUCAACGGACAUGAGGAUCACCCAUGUAGGAUAUGCUACUCAAAGAGUAGCAGAAGGACAUGUGUCUU”, the “apparent Kd” value under setting [1] turned out to be 23.1 nM and the “apparent Kd” value under setting [2] was found to be 85.2 nM.

As to “CCUGUCGCAUGAGGAUAUGGUCAGCUUUGCUGACCAGAAGGCAUGUCGAUAGACAUGAGGAUCACCCAUGUAGUAAAGACAGGA”, the “apparent Kd” value runs as follows: under setting [3], 831 nM; under setting [4], 57.3 nM.

For the sequence “GAAAACAUAGGAUAUACAUGAGGAUCACCCAUGUUAAAAUAAAGAAAGGGAGAAAUAAGUAGAAGGAUGAAAAA”, the “apparent Kd” value reads like this: under setting [1], 33.8 nM; under setting [2], 34.2 nM.

Take “GCGGAACAUGAGGAUCACCCAUGUAUCCCAAAUAUGGACUCACAGGAUAUCCCGAGUUUCCAGUGGGAGAAGGGUGACUCCAGA”: the “apparent Kd” value is, setting by setting: under setting [3], 21.7 nM; under setting [4], 11.1 nM.

For the sequence “AUGGAUAUCACAGGAUAUGCUAUGGAUACCAUAGCAGAAGGGUGAUCCAUCCUAUGUGAGCACAUGAGGAUCACCCAUGUGUCC”, the “apparent Kd” value was 123 nM under setting [3] and 23.1 nM under setting [4].

With “UACUUGUCAGGAUAUCUUACAUUAACAUCGUAGUUACCGUUGGAGAAGGGACAUGAGGAUCACCCAUGUUUGGC”, the “apparent Kd” value runs as follows: under setting [1], 32 nM; under setting [2], 54.9 nM.

“CUGUUACAUGAGGAUCACCCAUGUAAGGAUAUCUGCCACUAGAGGGUCACUUUGGGAUGGAGAAGGUACACGGG”: the “apparent Kd” value runs as follows: under setting [1], 34.6 nM; under setting [2], 68.6 nM.

Turning to “CGGCCGCUACGCCGGCUCGACGCACAGGAUAUGCUGUUACAUGAGGAUCACCCAUGUGGCCAUGAGCAGAAGGGUGAUUCGCGA”, the “apparent Kd” value under setting [3] stood at 48.9 nM and the “apparent Kd” value under setting [4] is 30.9 nM.

For “AGGUACCAUGUUAGGAUAUCACUGACUAACGUCGCUGAGAAGGAACAUGAGGAUCACCCAUGUGCCGGGCUCUU”, the “apparent Kd” value by setting is: under setting [1], 20.9 nM; under setting [2], 50.8 nM.

For “UUUUAGUAAGGAUAUGCGUAGAUCUCGGAAACGAGAUCUACGCAGAAGGUACAUGAGGAUCACCCAUGUAGAUU”, the “apparent Kd” value is, setting by setting: under setting [1], 17.4 nM; under setting [2], 22.3 nM.

Take “AUAUAACCUAGCAAAAUUUAAUAACAUGAGGAUCACCCAUGUAGAAGGCUGUCCUAAAAUAGGACAGAGGAUAUACGUGCUAGG”: the “apparent Kd” value amounted to 5.43 nM under setting [1] and 6.73 nM under setting [2].

Consider “UUCUUUACACGAGGAUAUCAUACAUGAGGAUCACCCAUGUUACUUUGUCUGUUAUUAUGUAUUAUUGAGAAGGCGUUUUUCUUU”, for which the “apparent Kd” value is, setting by setting: under setting [1], 20.7 nM; under setting [2], 17.9 nM.

On to “UUGGACGUCGUAGGAUAUGUAGGAUAUUCCUACAUGAGGAUCACCCAUGUUGACAUGGAAGAAGGACAGAAGGACGAUUUCCAU”, for which the “apparent Kd” value under setting [3] turned out to be 284 nM and the “apparent Kd” value under setting [4] came out at 5.41 nM.

For the sequence “CGCAAAGAUGGGUUUAAUGGAGCAUAGGAUAUGCUUGUACAUGAGGAUCACCCAUGUAAUAUUGUGCAGAAGGGUGCAUUUGCG”, the “apparent Kd” value reads like this: under setting [3], 293 nM; under setting [4], 74.3 nM.

“UUUGUUUUGCAAGGAUAUGUUUAAUUUUAUUUUCCUUACACAUGAGGAUCACCCAUGUUAUUCUUACAGAAGGUGCGUAAUUUG”: the “apparent Kd” value by setting is: under setting [1], 165 nM; under setting [2], 166 nM.

Regarding “CAUUAAUUCAUUAUAGUUAUUAUACAGGAUAUGUUACAUGAGGAUCACCCAUGUAUUCAUGGUAAACAGAAGGGUAAUUCAAGU”, the “apparent Kd” value by setting is: under setting [1], 24.9 nM; under setting [2], 22.6 nM.

Regarding “AAUAUAGAGCUGGAAUAAAACCUCACAUGAGGAUCACCCAUGUAGGAUAUCAGCACGAUAAGUGCUGAGAAGGACAUCCAGCUC”, the “apparent Kd” value under setting [1] stood at 15.6 nM and the “apparent Kd” value under setting [2] came out at 17.9 nM.

As to “CGUAUCGUAAGAGGAUAUAUGAGUCCUACAUGAGGAUCACCCAUGUAGGUGAUCUAACGAGAUUAGUAGAAGGCUUACGAUACG”, the “apparent Kd” value is, setting by setting: under setting [3], 14.3 nM; under setting [4], 7.96 nM.

With “AUUAUUAAAGUGAGGAUAUCUAGAGCUUCGGCUCUAGAGAAGGCACAUGAGGAUCACCCAUGUCUCAAUUAUUA”, the “apparent Kd” value under setting [1] is 18.5 nM and the “apparent Kd” value under setting [2] was 59.4 nM.

For “CUGUAGAUAUCAGGAUAUCUAUUUCCUACAUGAGGAUCACCCAUGUAGGUGAUCAGCCAAGUAAAGGAGAAGGGAUAUCUAUAG”, the “apparent Kd” value runs as follows: under setting [3], 38.5 nM; under setting [4], 11 nM.

Take “UAAAAUUUAUGAUAUUAUGACAGUAGAAGGCUAUACAUGUUGAUACAUGAGGAUCACCCAUGUAUAGAGGAUAUAUACAUUUAU”: the “apparent Kd” value by setting is: under setting [1], 845 nM; under setting [2], 832 nM.

For the sequence “UGGGCGAGCCCAGUACUCACACAUGAGGAUCACCCAUGUGACGAGGAUAUAGACAGCGAUGCGUACUAGAAGGCGUCACGGUAA”, the “apparent Kd” value came to 11 nM under setting [1] and 46.2 nM under setting [2].

Take “GGGUACAUCGGAGGAUAUCAUGUAAAUACAUGAGGAUCACCCAUGUCGAUGGAGACAUCGGAGAUUGAGAAGGCCGAUCUACCG”: the “apparent Kd” value runs as follows: under setting [3], 213 nM; under setting [4], 9.94 nM.

“UGUCGGAGCAGAGGAUAUUACAUGAGGAUCACCCAUGUUUGAACCAAUAGCUGGAAACAGCAAUGUAAGAAGGCUGCUCCGACA”: the “apparent Kd” value came to 91.2 nM under setting [1] and 242 nM under setting [2].

For the sequence “CAGAAACAUGAGGAUCACCCAUGUGAGGAUAUGCGUACGUUGUCCGUAGGCGACGUGCGCAGAAGGCACAAAGG”, the “apparent Kd” value under setting [1] turned out to be 132 nM and the “apparent Kd” value under setting [2] was determined as 256 nM.

For the sequence “CUAUGUUAGCAGGAUAUGCCAUUAUUCUUUUUCGCAGAAGGGCUUACAUGAGGAUCACCCAUGUUACAUUUCUU”, the “apparent Kd” value was determined as 15 nM under setting [1] and 36.5 nM under setting [2].

For “GCCGAUUAAGUGAGGAUAUACCUAUGGAUACAUAGGUAGAAGGCACAUGAGGAUCACCCAUGUUCCUCAACGGC”, the “apparent Kd” value reads like this: under setting [1], 15.6 nM; under setting [2], 87.8 nM.

Regarding “UGGGUCCCAGUCAGGAUAUCGUGCUUUUACAUGCACGAGAAGGGACAUGAGGAUCACCCAUGUCAAGGCGGUCA”, the “apparent Kd” value under setting [1] turned out to be 102 nM and the “apparent Kd” value under setting [2] amounted to 330 nM.

For “GCUGACGAUGUAGGAUAUCUCGACGAUAAGUCGAGAGAAGGACAUGAGGAUCACCCAUGUAACUCAACGUCAGCGAGGAAACUC”, the “apparent Kd” value is, setting by setting: under setting [1], 17.8 nM; under setting [2], 20.6 nM.

For the sequence “AAGAACAUUGACAUGAGGAUCACCCAUGUUGCAGCUAGCUACAGAAGGCACGCGGUACCAAAGGGUGAGGAUAUGUAGGGCCAU”, the “apparent Kd” value under setting [3] came out at 93.4 nM and the “apparent Kd” value under setting [4] was found to be 17.2 nM.

As for “AGAUUUGUACAUGAGGAUCACCCAUGUUAAUAGGUGGUUGUCAGAAGGCAUUAAUAGAGUUUUAAUGAGGAUAUGAAUUUACAA”, the “apparent Kd” value under setting [3] was 1030 nM and the “apparent Kd” value under setting [4] stood at 803 nM.

For the sequence “UAUUUUAACUAAGGAUAUCUGUAUUAUGUAGAAACAUGAGGAUCACCCAUGUUCUUGAUAUUAUAGGAGAAGGUAGAUGAAUAA”, the “apparent Kd” value runs as follows: under setting [3], 6.6 nM; under setting [4], 5.72 nM.

Turning to “ACCUCACAUGAGGAUCACCCAUGUCAGGAUAUCUAAUGUAGUAGCGUUCCCGACGCUAAGAGAAGGGACAUUAA”, the “apparent Kd” value by setting is: under setting [1], 15.9 nM; under setting [2], 22 nM.
